The nature of data set [1]: Effective permeability of the compound at pH 7.4 at 50 uM after 4 hrs by PAMPA. Format: physicochemical. Particulars: read-out: Peff. A digest of the protocol:
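BBB-PAMPA (double-sink) setup. 10 mM DMSO stocks were diluted to 50 µM in buffer pH 7.4 as the donor, with brain sink buffer as the acceptor. Incubated 4 h at 26 °C. Donor, acceptor and reference concentrations measured by UV (230–498 nm), and Pe calculated on a double-sink basis.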

The target of data set [2] is Peptidyl-prolyl cis-trans isomerase F, mitochondrial (Mus musculus) (UniProt Q99KR7). Briefly: Inhibition of cyclophilin D in mouse HT22 cells assessed as reduction in amyloid beta (1 to 42) induced mitochondrial permeability transition pore opening by measuring increase in green to red fluorescence ratio at 5 uM pretreated for 10 mins followed by amyloid beta (1 to 42) stimulation measured at 1 hr interval for 3 hrs by JC-1 dye based fluorescence assay relative to control. Format: cell-based. Details: scale not given: the % may be the effect or the level left. A digest of the protocol:
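HT-22 cells, 30,000 per well, loaded with JC-1 at 7.5 µM final in phenol red-free Opti-MEM for 1 h 15 min at 37 °C, then PBS-washed. Compound at 5 µM for 10 min at 37 °C, then Aβ1-42 (5 µM solution) added. Red (ex/em 530/580 nm) and green (485/530 nm) fluorescence read hourly for 3 h. Green/red ratio normalized to the Aβ-alone control as 100%.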

For data set [3], the system named is N2a. Briefly: Induction of reactive oxygen species production in mouse Neuro2a cells assessed as H2O2 level at 10 uM after 6 hrs by ROS-Glo luminescence assay relative to control. The class given is cell-based. A digest of the protocol: (§1)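 Neuro-2a cells, 2000 per well, given compounds from 10-dose 3-fold serial dilutions of 10 mM DMSO stocks. H2O2 substrate added immediately, then 6 h at 37 °C, 5% CO2. ROS-Glo detection reagent added for 20 min at RT, then luminescence read. H2O2 expressed as fold of untreated, with IC50 fitted from the dose series.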

The subject of data set [4] is N2a. Briefly: Inhibition of reactive oxygen species production in mouse Neuro2a cells assessed as decrease in H2O2 levels after 6 hrs by ROS-Glo luminescence assay. The class given is functional, cell-based. A digest of the protocol:
as §1

Data set [5] is described as follows: Cytotoxicity against mouse Neuro2a cells assessed as cell viability at 10 uM after 72 hrs by MTT assay relative to control. The class given is cell-based, N2a. Particulars: read-out: Activity. A digest of the protocol: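 Neuro-2a cells grown in EMEM with 10% FBS and penicillin/streptomycin. A 10 mM DMSO stock was diluted 3-fold over 10 doses in DMSO, and 2000 cells were added per well. Incubated 72 h at 37 °C, 5% CO2. MTT added for 4 h, then solubilization/stop solution for 1 h. Absorbance read at 590 nm. Viability is from color intensity, with IC50 fitted to a sigmoidal dose-response curve.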

For data set [6], the system named is N2a. Briefly: Cytotoxicity against mouse Neuro2a cells assessed as cell viability after 72 hrs by MTT assay. Format: ADME, cell-based.
Data set [7] concerns the target Peptidyl-prolyl cis-trans isomerase F, mitochondrial (Mus musculus) (UniProt Q99KR7). Briefly: Inhibition of Cyclophilin D in mouse HT22 cells assessed as neuroprotective activity against amyloid beta (1 to 42) induced impairment of ATP production by measuring cell viability at 5 pretreated for 10 mins followed by amyloid beta (1 to 42) stimulation measured after 7 hrs by luciferase based assay relative to control. A digest of the protocol: (§2)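 HT-22 cells, 10,000 per well, seeded one day before. Cells pretreated 10 min at 37 °C with compound, then Aβ1-42 added, and incubated 7 h. Cells were washed, lysed in 1% Triton X-100/TBST, and equal protein amounts (BCA) assayed for ATP by luciferase. Recovery was calculated against the Aβ-treated vehicle control. ATP viability comes from samples without Aβ.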

For data set [8] the target is unchanged. Briefly: Inhibition of Cyclophilin D in mouse HT22 cells assessed as neuroprotective activity against amyloid beta (1 to 42) induced impairment of ATP production by measuring assessed as recovery of ATP production at 5 uM pretreated for 10 mins followed by amyloid beta (1 to 42) stimulation measured after 7 hrs by luciferase based assay relative to control. The class given is cell-based. Details: scale not given: the % may be the effect or the level left. The essentials: as §2

Data set [9] has the same target. Briefly: Inhibition of Cyclophilin D in mouse HT22 cells assessed as reduction in amyloid beta (1 to 42) induced reactive oxygen species production at 5 uM after 6 hrs by CMH2DCFDA dye based fluorescence assay relative to control. The class given is cell-based. The essentials: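 HT-22 cells, 10,000 per well, treated with compound plus Aβ1-42 in Opti-MEM for 6 h. Cells loaded with CM-H2DCFDA (diluted from 1 mM stock) in HBSS for 30 min at 37 °C, then Hoechst added. Total fluorescence intensity per well taken from high-content imaging. Inhibition expressed as percent of the Aβ-induced signal increase.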

A short description of data set [10]: Cytotoxicity against mouse HT22 cells assessed as cell viability at 5 uM after 24 hrs by MTT assay relative to control. Format: cell-based, HT-22. Conditions: read-out: Activity. The essentials:
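HT-22 cells, 5000 per well, seeded one day before the assay. Compound solution added, then cells incubated 24 h at 37 °C. MTT added for 2 h at 37 °C. Formazan dissolved in 10% Triton X-100 in isopropanol with 0.1 M HCl for 1 h at room temperature, then absorbance read. Viability relative to vehicle control, without Aβ.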

Data set [11] addresses Peptidyl-prolyl cis-trans isomerase F, mitochondrial (Mus musculus) (UniProt Q99KR7). Briefly: Inhibition of Cyclophilin D in mouse HT22 cells assessed as reduction in amyloid beta (1 to 42) induced decrease in cell viability at 5 uM after 24 hrs by MTT assay relative to control. The class given is cell-based. A digest of the protocol: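 HT-22 cells, 5000 per well, pretreated 10 min with compound, then Aβ1-42 added and incubated 24 h at 37 °C. MTT added for 2 h, then acidified Triton/isopropanol solubilization, and absorbance read at 570 nm. Percent inhibition calculated relative to vehicle control with Aβ.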

In data set [12] the target is Voltage-gated inwardly rectifying potassium channel KCNH2 (Homo sapiens, UniProt Q12809). Briefly: Displacement of [3H]-Astemizole from human ERG expressed in HEK293 cell membranes measured after 1 hr by microbeta counting method. The essentials:
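Radioligand binding to membranes (2.5 µg) from HEK-293 cells expressing hERG. Buffer was 50 mM Hepes pH 7.4 with 60 mM KCl, 0.1% BSA and 4 nM [3H]astemizole, incubated 1 h at RT. Samples filtered through PEI-soaked filtermat. Non-specific binding defined with 0.1 µM astemizole. Used 5–6 test concentrations in duplicate, with isotherms from two assays.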

Peptidyl-prolyl cis-trans isomerase F, mitochondrial (Mus musculus), sequence (Q99KR7 whole entry): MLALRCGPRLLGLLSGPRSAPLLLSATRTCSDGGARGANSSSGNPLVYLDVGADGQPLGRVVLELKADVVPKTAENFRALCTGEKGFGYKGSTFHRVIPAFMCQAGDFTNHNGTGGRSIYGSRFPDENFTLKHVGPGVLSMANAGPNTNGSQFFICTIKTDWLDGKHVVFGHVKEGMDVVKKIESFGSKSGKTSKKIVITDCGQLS
Voltage-gated inwardly rectifying potassium channel KCNH2, sequence (Q12809 whole entry): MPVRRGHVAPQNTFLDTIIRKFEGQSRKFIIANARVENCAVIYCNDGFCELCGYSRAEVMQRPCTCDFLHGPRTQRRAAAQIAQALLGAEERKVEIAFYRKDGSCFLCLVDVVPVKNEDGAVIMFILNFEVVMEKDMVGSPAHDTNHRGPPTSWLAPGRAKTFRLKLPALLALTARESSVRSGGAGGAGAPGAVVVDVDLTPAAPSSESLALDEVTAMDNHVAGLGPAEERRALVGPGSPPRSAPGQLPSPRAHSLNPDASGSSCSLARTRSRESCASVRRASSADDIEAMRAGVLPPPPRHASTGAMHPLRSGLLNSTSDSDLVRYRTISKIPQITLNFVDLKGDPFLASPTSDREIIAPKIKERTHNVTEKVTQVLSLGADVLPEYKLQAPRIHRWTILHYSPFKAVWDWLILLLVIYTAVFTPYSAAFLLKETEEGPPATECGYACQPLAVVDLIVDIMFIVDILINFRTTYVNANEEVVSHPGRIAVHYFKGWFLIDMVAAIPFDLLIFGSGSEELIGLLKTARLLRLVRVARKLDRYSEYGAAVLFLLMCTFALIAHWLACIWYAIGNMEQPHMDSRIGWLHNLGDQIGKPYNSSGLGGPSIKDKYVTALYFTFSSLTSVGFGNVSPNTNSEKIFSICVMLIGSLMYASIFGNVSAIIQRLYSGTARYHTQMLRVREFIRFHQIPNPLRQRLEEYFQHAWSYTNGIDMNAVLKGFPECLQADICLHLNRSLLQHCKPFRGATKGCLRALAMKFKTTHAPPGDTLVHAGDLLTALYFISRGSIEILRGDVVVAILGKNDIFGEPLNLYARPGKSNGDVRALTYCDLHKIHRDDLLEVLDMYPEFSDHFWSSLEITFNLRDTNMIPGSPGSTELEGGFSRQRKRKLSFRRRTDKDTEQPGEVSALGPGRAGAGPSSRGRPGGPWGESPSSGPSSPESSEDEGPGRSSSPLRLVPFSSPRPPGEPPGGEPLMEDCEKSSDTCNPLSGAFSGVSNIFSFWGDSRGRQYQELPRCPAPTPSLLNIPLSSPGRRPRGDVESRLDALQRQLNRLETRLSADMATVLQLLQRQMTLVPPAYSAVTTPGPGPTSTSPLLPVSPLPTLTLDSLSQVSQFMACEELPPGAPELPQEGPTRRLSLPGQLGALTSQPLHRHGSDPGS

Take `CC(=O)[C@H]1CC[C@H]2[C@@H]3CCC4=CC(=O)CC[C@]4(C)[C@H]3CC[C@]12C` [PROGESTERONE]: the Papp at 4 h, 50 µM in data set [1] came out at 48.8 ×10⁻⁶ cm/s.

On to `O=C(Nc1ncccc1OCc1ccc(Cl)cc1)NC1CCCCCC1`, for which the Activity in data set [2] came to 19%; in [7], 105%; in data set [8] it was 47%. The “fold change (FC)” value in the data set with N2a [3] is 1.15. The IC50 in the data set on N2a [4] and with N2a [6] was greater than 10 µM in each case. Moreover, the viability at 72 h, 10 µM in data set [5] turned out to be 85.2%.

Consider `CC(C)(C)NC(=O)Nc1ncccc1OCc1ccc(F)cc1`, for which, in data set [2], the Activity was 49%.

`O=C(Nc1ncccc1OCc1ccc(F)cc1)NC1CCCCCC1`: the Activity in [2] is 28%; in [7], 99%; in data set [8] it was 40%. For the same compound, the “fold change (FC)” value in the data set with N2a [3] was found to be 0.91. Also, the IC50 in the data set on N2a [4] and with N2a [6] was greater than 10 µM throughout. For the same compound, the viability at 72 h, 10 µM in data set [5] turned out to be 93.2%.

As to `CC(C)(C)NC(=O)Nc1ncccc1OCc1cccc(Cl)c1`, in data set [2], the Activity was 176%.

On to `Cn1c(=O)c2[nH]cnc2n(C)c1=O.O` [THEOPHYLLINE], for which, in data set [1], the Papp at 4 h, 50 µM stood at 0.29 ×10⁻⁶ cm/s.

In the case of `CC(C)(C)CC(C)(C)NC(=O)Nc1ncccc1OCc1ccccc1Cl`, in data set [2], the Activity stood at 21%.

`CC(C)(C)NC(=O)Nc1ncccc1OCc1cccc(F)c1`: the figures for the Activity in [2], in [7] and in [8] were 44%, 129% and 45%, respectively. Further, the “fold change (FC)” value in the data set with N2a [3] worked out at 0.94. Moreover, the concentration for half-maximal inhibition (IC50) in the data set on N2a [4] and with N2a [6] was greater than 10 µM in each case. In data set [5], the viability at 72 h, 10 µM was determined as 95.8%.

Take `O=C(NCCCl)Nc1ncccc1OCc1cccc(Cl)c1`: in data set [2], the Activity was determined as 73%.

Consider `O=C(NCCCl)Nc1ncccc1OCc1ccc(Cl)cc1`, for which the Activity in data set [2] is 131%.

Regarding `CCNC(=O)Nc1ncccc1OCc1ccc(F)cc1`, the Activity in data set [2] is 127%.

Regarding `O=C(NCCCl)Nc1ncccc1OCc1ccccc1Cl`, the Activity in data set [2] is 41%.

Turning to `CCNC(=O)Nc1ncccc1OCc1ccccc1Cl`, the Activity in data set [2] was 49%.

On to `O=C(Nc1ncccc1OCc1cccc(F)c1)NC1CCCCCC1`, for which the Activity in [2] turned out to be 91%.

Turning to `NC(=O)CN1CCCC1=O`, the Activity in data set [7] amounted to 88%; in data set [8], 127%. Further, the values for the inhibition in data set [9] and in data set [11] were 129% and 29%, respectively. Besides, the viability at 24 h, 5 µM in [10] was found to be 132%.

For `CCNC(=O)Nc1ncccc1OCc1cccc(F)c1`, the Activity amounted to 14% in data set [2], 102% in data set [7] and 41% in data set [8]. The “fold change (FC)” value in the data set with N2a [3] was found to be 1.14. The IC50 with N2a [4] and with N2a [6] was greater than 10 µM each time. For the same compound, the viability at 72 h, 10 µM in [5] was determined as 96.6%.

Turning to `CC(C)(C)CC(C)(C)NC(=O)Nc1ncccc1OCc1cccc(Cl)c1`, in data set [2], the Activity turned out to be 50%.

For the compound `CCNC(=O)Nc1ncccc1OCc1ccc(Cl)cc1`, in data set [2], the Activity amounted to 94%.

Consider `O=C(NCCN1CCNCC1)Nc1ncccc1OCc1cccc(Cl)c1`, for which, in data set [2], the Activity is 48%.

Regarding `O=C(NCCN1CCNCC1)Nc1ncccc1OCc1ccccc1`, the Activity in data set [2] was found to be 16%; in data set [7] it was 78%; in data set [8] it was 87%. Besides, in the data set on N2a [3], the “fold change (FC)” value amounted to 0.97. Besides, the IC50 with N2a [4] is greater than 10 µM; in the data set with N2a [6] it was greater than 10 µM; in [12] it was greater than 28.7 µM. The viability at 72 h, 10 µM in data set [5] worked out at 102%. The inhibition stood at 97% in data set [9] and 81% in data set [11]. Moreover, the viability at 24 h, 5 µM in [10] was found to be 133%. The Papp at 4 h, 50 µM in data set [1] amounted to 20.6 ×10⁻⁶ cm/s.

In the case of `O=C(Nc1ncccc1OCc1ccccc1)NC1CCCCCC1`, in data set [2], the Activity was determined as 130%.

`O=C(NCCCl)Nc1ncccc1OCc1ccccc1`: the Activity in data set [2] worked out at 169%.

On to `CC(C)(C)NC(=O)Nc1ncccc1OCc1ccc(Cl)cc1`, for which the results for the Activity in [2], in data set [7] and in data set [8] were 35%, 104% and 13%, respectively. In addition, in the data set on N2a [3], the “fold change (FC)” value is recorded as 0.91. Besides, the IC50 with N2a [4] and in the data set on N2a [6] was greater than 10 µM each time. For the same compound, the viability at 72 h, 10 µM in data set [5] was determined as 93.1%.

For `CC(C)(C)CC(C)(C)NC(=O)Nc1ncccc1OCc1cccc(F)c1`, the Activity in data set [2] was 31%; in data set [7], 30%; in data set [8], -140%. Further, the “fold change (FC)” value in the data set with N2a [3] is on record as 1.02. Further, the IC50 in the data set with N2a [4] and in the data set with N2a [6] was greater than 10 µM each time. For the same compound, the viability at 72 h, 10 µM in [5] stood at 101%.

For `O=C(Nc1ncccc1OCc1ccccc1Cl)NC1CCCCCC1`, the Activity in [2] was found to be 41%.

Take `O=C(Nc1ncccc1OCc1cccc(Cl)c1)NC1CCCCCC1`: the Activity in data set [2] amounted to 46%.

Take `CC(C)(C)NC(=O)Nc1ncccc1OCc1ccccc1`: the Activity in data set [2] stood at 23%; in [7], 103%; in data set [8], 72%. Moreover, in the data set on N2a [3], the “fold change (FC)” value was found to be 0.92. Besides, the IC50 with N2a [4] and in the data set with N2a [6] was greater than 10 µM in each case. Also, in [5], the viability at 72 h, 10 µM is 106%. Also, the figures for the inhibition in data set [9] and in [11] were 95% and 11%, respectively. Also, the viability at 24 h, 5 µM in [10] worked out at 92%. In [1], the Papp at 4 h, 50 µM is 45.1 ×10⁻⁶ cm/s.

For `CC1=CC(=O)c2ccccc2C1=O` [MENADIONE], in the data set with N2a [3], the “fold change (FC)” value is listed as 6.94. In the data set with N2a [4], the IC50 was found to be 2.69 µM.

On to `CN[C@@H]1C[C@H]2O[C@@](C)([C@@H]1OC)n1c3ccccc3c3c4c(c5c6ccccc6n2c5c31)C(=O)NC4` [STAUROSPORINE], for which the viability at 72 h, 10 µM in data set [5] was 1.3%.

As for `O=C(NCCCl)Nc1ncccc1OCc1ccc(F)cc1`, the Activity in data set [2] amounted to 64%.
